Laboratory results: ChEMBL document CHEMBL4402547, “Synthesis and Pharmacological Characterization of Conformationally Restricted Retigabine Analogues as Novel Neuronal Kv7 Channel Activators” (J Med Chem, 2020)
Active and inactive are the calls of the source. The rule behind the calls is not given here.

Columns and labels:
[1] = target: T1, Potassium voltage-gated channel subfamily KQT member 2 (Homo sapiens, UniProt O43526); test: Activation of human Kv7.2 expressed in CHO cells assessed as maximal steady-state increase in current amplitude at 10 uM measured after 200 secs at holding potential of -40 mV by whole cell patch clamp electrophysiology assay; type: cell-based
[2] = Lipophilicity, log P of the compound; type: physicochemical; settings: octanol/water
[3] = target: T1, Potassium voltage-gated channel subfamily KQT member 2; test: Activation of human Kv7.2 expressed in CHO cells assessed as increase in maximal channel conductance at 0.03 uM in constant voltage pulses by whole cell patch clamp electrophysiology assay; type: cell-based
Outline: (§1)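 Transiently transfected CHO cells (human Kv7.2 cDNA in pcDNA3.1, EGFP marker), recorded 24 h post-transfection by whole-cell patch clamp at 20–22°C; extracellular solution in mM 138 NaCl, 2 CaCl₂, 5.4 KCl, 1 MgCl₂, 10 glucose, 10 HEPES, pH 7.4. Constant voltage pulses before and after 0.03 μM compound; conductance/voltage curves fitted to double Boltzmann for V1/2 and maximal conductance.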

[4] = target: T1, Potassium voltage-gated channel subfamily KQT member 2; test: Activation of human Kv7.2 expressed in CHO cells assessed as half-activation voltage at 0.03 uM in constant voltage pulse by whole cell patch clamp electrophysiology assay (reference value: -38.2 +/- 2 mV); type: cell-based; outline: as §1
[5] = target: Voltage-gated potassium channel, KQT; KCNQ2(Kv7.2)/KCNQ3(Kv7.3) (Homo sapiens) (UniProt O43526+O43525); test: Activation of human Kv7.2/Kv7.3 expressed in CHO cells assessed as increase in channel current amplitude by whole cell patch clamp electrophysiology assay; type: cell-based
Outline: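 Human Kv7.2 plus Kv7.3 cDNAs co-transfected into CHO cells; whole-cell patch clamp at 20–22°C, extracellular solution pH 7.4. Drug applied at 0.01–10 μM to test concentration-dependent current increase.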

[6] = target: T1, Potassium voltage-gated channel subfamily KQT member 2; test: Activation of human Kv7.2 expressed in CHO cells assessed as current amplitude at 10 uM measured after 200 secs upon drug wash-out at holding potential of -40 mV by whole cell patch clamp electrophysiology assay; type: cell-based
[7] = target: T1, Potassium voltage-gated channel subfamily KQT member 2; test: Activation of human Kv7.2 expressed in CHO cells assessed as leftward shift in half-activation voltage at 0.03 uM in constant voltage pulse by whole cell patch clamp electrophysiology assay; type: cell-based
Outline: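 CHO cells transiently expressing human Kv7.2, whole-cell patch clamp at 20–22°C, pH 7.4 bath. Currents activated by constant voltage pulses before and after 0.03 μM drug. Normalized conductance/voltage curves fitted to a double Boltzmann function to obtain half-activation voltage (V1/2).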

[8] = target: T1, Potassium voltage-gated channel subfamily KQT member 2; test: Activation of human Kv7.2 expressed in CHO cells assessed as increase in current amplitude with fast ON kinetics measured at holding potential of -40 mV by whole cell patch clamp electrophysiology assay; type: cell-based
Outline: (§2)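 Human Kv7.2 transiently expressed in CHO cells, whole-cell patch clamp at 20–22°C, pH 7.4 HEPES-buffered extracellular solution under constant perfusion. Cells held at -80 mV; 3-s ramps -80 to +20 mV with and without compound; current at -40 mV taken as drug/control amplitude ratio, followed over time during application and wash-out; mean ± SEM of ≥3 cells from ≥2 transfections.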

[9] = target: T1, Potassium voltage-gated channel subfamily KQT member 2; test: Activation of human Kv7.2 expressed in CHO cells assessed as maximal steady-state increase in current amplitude at 10 uM measured within 10 secs at holding potential of -40 mV by whole cell patch clamp electrophysiology assay; type: cell-based; outline: as §2
[10] = Photostability of compound in pH 7.4 buffer assessed as compound degradation at 100 ug/ml incubated for 6 hrs under artificial daylight D65 lamp-irradiation by HPLC analysis relative to control
Outline: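 Compound from DMSO stock diluted in pH 7.4 buffer to final 1 mM, 10 μM or 1 μM in 1 cm quartz cells, held at 37°C under UV lamp (365 and 264 nm) or artificial daylight D65 lamp; dark controls in foil at 37°C. Aliquots taken at set intervals; loss of parent by HPLC (C18, TFA water/acetonitrile gradient, 254 nm).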

[11] = Photostability of compound in pH 7.4 buffer assessed as formation of ethyl (2,4-bis((4-fluorobenzyl)amino)phenyl)carbamate by measuring retention time of metabolite incubated for 6 hrs under visible light irradiation by HPLC/MS analysis
[12] = Photostability of compound in pH 7.4 buffer assessed as formation of 4-fluorobenzaldehyde incubated for 6 hrs under visible light irradiation by HPLC analysis
[13] = target: UGT (phase 2 metabolism) (Homo sapiens, UniProt O60656+O75310+O75795+P06133+P0DTE4+P0DTE5+P16662+P19224+P22309+P22310+P35503+P35504+P36537+P54855+Q6UWM9+Q9BY64+Q9HAW7+Q9HAW8+Q9HAW9); test: Drug metabolism in human liver S9 fractions assessed as assessed as UGT-mediated phase 2 metabolism at 1 mM preincubated for 5 mins followed by NADPH addition and measured after 60 mins by RP-UHPLC-DAD analysis relative to control; type: ADME, subcellular; settings: read-out: Drug metabolism
Outline: (§3)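 Compound (2 μL of 1 mM stock) in 100 mM phosphate buffer pH 7.4 with pooled human liver S9, preincubated 5 min, then NADPH added, 37°C for 60 min. For UGT: 5 mM UDPGA, alamethicin, 1 mM MgCl added; for NAT: 2 mM DTT, sulfamethazine, 4.5 mM acetyl DL-carnitine, 0.1 U/mL carnitine acetyltransferase. Stopped with ice-cold methanol; RP-UHPLC-DAD; % turnover = 100 − (60 min/0 min concentration × 100).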

[14] = system: NAT (phase 2 metabolism); test: Drug metabolism in human liver S9 fractions assessed as assessed as NAT-mediated phase 2 metabolism at 1 mM preincubated for 5 mins followed by NADPH addition and measured after 60 mins by RP-UHPLC-DAD analysis relative to control; type: ADME, subcellular; settings: read-out: Drug metabolism; outline: as §3
[15] = Photostability of compound in pH 7.4 buffer assessed as retention time of metabolite incubated for 6 hrs under visible light irradiation by HPLC/MS analysis
[16] = Photostability of compound in pH 7.4 buffer assessed as formation of 4-fluorobenzaldehyde incubated for 6 hrs under visible light irradiation by GCMS analysis
[17] = Photostability of compound in pH 7.4 buffer assessed as metabolite with phenazinium-dimer formation incubated for 6 hrs under visible light irradiation by HPLC/MS/MS analysis
[18] = Half life in human; type: ADME
[19] = target: T1, Potassium voltage-gated channel subfamily KQT member 2; test: Activation of human Kv7.2 expressed in CHO cells assessed as increase in channel current amplitude by whole cell patch clamp electrophysiology assay; type: cell-based

T1 sequence (O43526 whole entry): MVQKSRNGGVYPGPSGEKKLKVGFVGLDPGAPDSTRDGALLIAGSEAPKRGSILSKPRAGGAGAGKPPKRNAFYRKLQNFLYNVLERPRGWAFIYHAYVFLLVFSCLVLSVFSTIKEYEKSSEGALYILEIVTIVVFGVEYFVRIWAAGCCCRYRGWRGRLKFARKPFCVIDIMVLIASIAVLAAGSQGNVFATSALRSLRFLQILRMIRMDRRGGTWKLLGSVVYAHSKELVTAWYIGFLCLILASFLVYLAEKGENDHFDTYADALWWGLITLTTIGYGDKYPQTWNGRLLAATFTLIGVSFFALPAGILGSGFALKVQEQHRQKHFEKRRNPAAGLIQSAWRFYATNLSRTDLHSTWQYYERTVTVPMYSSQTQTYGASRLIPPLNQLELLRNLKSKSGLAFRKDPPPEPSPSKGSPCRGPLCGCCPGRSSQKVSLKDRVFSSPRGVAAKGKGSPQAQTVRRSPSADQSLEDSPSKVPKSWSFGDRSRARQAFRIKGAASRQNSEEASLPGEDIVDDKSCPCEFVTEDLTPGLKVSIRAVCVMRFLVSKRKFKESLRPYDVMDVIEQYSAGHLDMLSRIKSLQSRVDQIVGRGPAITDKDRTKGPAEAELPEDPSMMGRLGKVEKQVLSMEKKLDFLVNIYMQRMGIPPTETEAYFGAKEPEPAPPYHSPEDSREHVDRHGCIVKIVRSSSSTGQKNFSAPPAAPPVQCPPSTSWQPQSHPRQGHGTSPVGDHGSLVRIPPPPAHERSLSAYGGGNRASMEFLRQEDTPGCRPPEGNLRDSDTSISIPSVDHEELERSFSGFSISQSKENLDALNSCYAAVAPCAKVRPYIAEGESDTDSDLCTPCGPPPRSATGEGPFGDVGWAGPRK

## CCCCCCC(=O)Nc1ccc2c(ccn2Cc2ccc(C(F)(F)F)cc2)c1
[1]
  Activity: Active
[2]
  logP: 6.83
[3]
  Activity: Active
[4]
  V1/2: -38.2 mV
[5]
  Activity: Dose-dependent effect
[6]
  Activity: inactive
[7]
  V1/2: 18 mV

## CCOC(=O)Nc1ccc(NCc2ccc(F)cc2)cc1N [EZOGABINE]
[8]
  Activity: Dose-dependent effect
[9]
  Activity: Active
[3]
  Activity: inactive
[4]
  V1/2: -24.4 mV
[10]
  Drug degradation: 47.3%
[11]
  Retention time: 14.4 min
[12]
  Drug metabolism: Metabolite detected
[13]
  metabolised at 1 h, 1000 µM: 11.4%
[14]
  metabolised at 1 h, 1000 µM: 3.41%
[15]
  Retention time: 5.98 min
[16]
  Drug metabolism: Metabolite detected
[17]
  Drug metabolism: Metabolite detected
[18]
  half-life: 6 to 8 h

## CC(C)(C)CC(=O)Nc1ccc2c(ccn2Cc2ccc(C(F)(F)F)cc2)c1
[1]
  Activity: Active
[2]
  logP: 5.58
[5]
  Activity: Dose-dependent effect
[19]
  EC50: 630 nM
[13]
  metabolised at 1 h, 1000 µM: 7.42%
[14]
  metabolised at 1 h, 1000 µM: 12.7%
[6]
  Activity: inactive
